Laboratory results published in ChEMBL document CHEMBL1142735, “Discovery of a new series of centrally active tricyclic isoxazoles combining serotonin (5-HT) reuptake inhibition with alpha2-adrenoceptor blocking activity” (J Med Chem, 2005).

Tests used:
[1] = biological target: Rattus norvegicus; assay: Effective dose concentration for antagonism ofpCA-Induced excitation was determined by subcutaneous administration; format: functional, organism-based
Procedure, shortened: (§1)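 Male Wistar rats (200-250 g), fasted overnight, given test compound or solvent sc before challenge. Loss of righting induced by medetomidine 0.10 mg/kg iv; reversal means no loss of righting. Excitation induced by pCA 5 mg/10 mL/kg sc and scored 0-3 over 15 min starting 45 min after pCA; inhibition means score <2.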

[2] = biological target: T1, Alpha-2C adrenergic receptor (Homo sapiens, UniProt P18825); assay: Binding affinity for alpha-2C adrenergic receptor
T1 sequence (P18825 whole entry): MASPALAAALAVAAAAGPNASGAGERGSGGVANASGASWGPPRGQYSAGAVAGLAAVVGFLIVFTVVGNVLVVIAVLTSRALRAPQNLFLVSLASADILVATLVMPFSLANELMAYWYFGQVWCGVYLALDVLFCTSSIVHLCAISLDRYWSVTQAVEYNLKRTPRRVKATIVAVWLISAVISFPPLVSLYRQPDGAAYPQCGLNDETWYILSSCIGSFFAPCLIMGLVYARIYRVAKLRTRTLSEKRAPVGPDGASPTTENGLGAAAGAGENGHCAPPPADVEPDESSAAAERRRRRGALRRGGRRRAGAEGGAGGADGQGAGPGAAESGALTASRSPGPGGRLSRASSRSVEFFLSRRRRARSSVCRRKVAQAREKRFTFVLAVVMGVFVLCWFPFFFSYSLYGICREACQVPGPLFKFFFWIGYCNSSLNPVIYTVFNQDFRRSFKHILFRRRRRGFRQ
Procedure, shortened: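 Human alpha2C receptor stably expressed in CHO cell membranes (5-10 µg protein) in 25 mM glycylglycine, pH 7.6. Competition against [3H]rauwolscine (1 nM), 30 min at 25 °C. Nonspecific binding defined with spiroxatrine (1 µM). Rapid filtration over GF/B, washed with ice-cold 50 mM Tris-HCl pH 8.0, scintillation counting. Sigmoidal curves fitted; Ki by Cheng-Prusoff.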

[3] = biological target: Rattus norvegicus; assay: Effective dose concentration for reversal of medetomidine-Induced loss of righting was determined by subcutaneous administration; format: functional, organism-based; procedure, shortened: as §1
[4] = biological target: Sodium-dependent serotonin transporter (Homo sapiens, UniProt P31645); assay: Binding affinity for serotonin transporter
Sodium-dependent serotonin transporter, sequence (P31645 whole entry): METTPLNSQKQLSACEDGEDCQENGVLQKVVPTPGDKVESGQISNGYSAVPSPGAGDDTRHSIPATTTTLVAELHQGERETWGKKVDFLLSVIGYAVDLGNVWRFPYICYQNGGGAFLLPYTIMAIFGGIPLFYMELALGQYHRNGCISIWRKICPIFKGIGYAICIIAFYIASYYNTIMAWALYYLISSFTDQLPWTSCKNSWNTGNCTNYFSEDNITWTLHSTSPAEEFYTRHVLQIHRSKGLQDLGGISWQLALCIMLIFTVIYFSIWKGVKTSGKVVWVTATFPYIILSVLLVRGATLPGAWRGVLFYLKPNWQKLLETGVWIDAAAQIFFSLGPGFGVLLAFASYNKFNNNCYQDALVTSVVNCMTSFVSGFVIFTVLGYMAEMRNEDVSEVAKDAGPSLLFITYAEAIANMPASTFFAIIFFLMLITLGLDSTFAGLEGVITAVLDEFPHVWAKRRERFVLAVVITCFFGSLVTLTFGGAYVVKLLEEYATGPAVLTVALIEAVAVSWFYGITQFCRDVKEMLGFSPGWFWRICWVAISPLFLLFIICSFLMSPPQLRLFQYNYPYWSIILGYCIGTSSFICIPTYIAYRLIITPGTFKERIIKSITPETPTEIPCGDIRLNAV
Procedure, shortened: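 Human platelet membranes (50 µg protein) in 50 mM Tris-HCl pH 7.4 with 120 mM NaCl and 5 mM KCl. Competition against [3H]paroxetine (0.5 nM), 60 min at 25 °C. Nonspecific binding defined with imipramine (1 µM). Filtration over 0.1% PEI-presoaked GF/B, washed with incubation buffer. Sigmoidal fit of specific binding; Ki via Cheng-Prusoff.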

[5] = biological target: D(2) dopamine receptor (Homo sapiens, UniProt P14416); assay: Inhibition of [3H]spiperone binding to Dopamine receptor D2
D(2) dopamine receptor, sequence (P14416 whole entry): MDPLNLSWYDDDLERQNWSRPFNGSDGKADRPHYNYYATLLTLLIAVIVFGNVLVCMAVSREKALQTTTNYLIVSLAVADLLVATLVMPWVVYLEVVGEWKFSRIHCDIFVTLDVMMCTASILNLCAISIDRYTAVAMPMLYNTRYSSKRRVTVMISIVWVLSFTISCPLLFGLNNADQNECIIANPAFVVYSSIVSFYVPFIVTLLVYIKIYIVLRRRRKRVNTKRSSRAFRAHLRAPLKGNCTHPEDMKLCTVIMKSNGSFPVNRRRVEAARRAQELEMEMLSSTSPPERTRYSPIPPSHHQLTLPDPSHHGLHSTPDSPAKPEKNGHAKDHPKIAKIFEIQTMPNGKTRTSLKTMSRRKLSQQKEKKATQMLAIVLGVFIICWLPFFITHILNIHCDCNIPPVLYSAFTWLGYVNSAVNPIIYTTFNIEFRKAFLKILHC
Procedure, shortened: (§2)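 Radioligand competition binding on membranes from cell lines carrying the human target, incubated with the labelled ligand under optimized conditions. Separation by filtration, except α1A and D3, which used scintillation proximity assay.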

[6] = biological target: T2, Adrenergic receptor alpha-1 (Homo sapiens, UniProt P35348+P25100+P35368); assay: Inhibition of [3H]- prazosin binding to alpha-1 adrenergic receptor; format: protein assay; procedure, shortened: as §2
T2 sequence (P35348 whole entry): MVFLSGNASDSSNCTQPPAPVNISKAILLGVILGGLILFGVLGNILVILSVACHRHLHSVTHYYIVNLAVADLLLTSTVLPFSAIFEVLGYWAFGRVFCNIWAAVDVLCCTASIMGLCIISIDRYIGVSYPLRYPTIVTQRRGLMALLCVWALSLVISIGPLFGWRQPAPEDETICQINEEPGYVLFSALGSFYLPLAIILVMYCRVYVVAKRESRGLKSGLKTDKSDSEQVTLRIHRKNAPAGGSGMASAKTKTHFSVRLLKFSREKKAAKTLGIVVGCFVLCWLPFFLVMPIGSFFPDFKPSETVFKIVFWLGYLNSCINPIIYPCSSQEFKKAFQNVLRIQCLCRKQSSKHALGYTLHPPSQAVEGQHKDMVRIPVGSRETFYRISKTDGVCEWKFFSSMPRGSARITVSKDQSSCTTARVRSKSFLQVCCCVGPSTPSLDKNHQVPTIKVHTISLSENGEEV
T2 sequence (P25100 whole entry): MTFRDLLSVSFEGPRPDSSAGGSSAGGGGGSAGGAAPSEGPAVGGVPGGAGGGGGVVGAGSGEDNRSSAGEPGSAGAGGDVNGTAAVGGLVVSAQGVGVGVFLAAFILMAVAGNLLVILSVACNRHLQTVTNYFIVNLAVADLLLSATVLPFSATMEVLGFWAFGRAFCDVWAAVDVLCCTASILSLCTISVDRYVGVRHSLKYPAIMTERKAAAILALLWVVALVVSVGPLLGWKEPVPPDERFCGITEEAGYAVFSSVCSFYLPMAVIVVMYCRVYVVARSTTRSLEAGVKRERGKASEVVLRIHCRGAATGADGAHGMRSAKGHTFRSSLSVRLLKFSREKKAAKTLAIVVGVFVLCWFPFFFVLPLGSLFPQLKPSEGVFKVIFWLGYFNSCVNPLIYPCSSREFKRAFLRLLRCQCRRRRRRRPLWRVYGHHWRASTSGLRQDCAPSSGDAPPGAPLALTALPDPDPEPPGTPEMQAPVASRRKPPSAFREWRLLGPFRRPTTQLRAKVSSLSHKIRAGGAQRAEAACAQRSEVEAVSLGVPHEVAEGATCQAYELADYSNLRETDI
T2 sequence (P35368 whole entry): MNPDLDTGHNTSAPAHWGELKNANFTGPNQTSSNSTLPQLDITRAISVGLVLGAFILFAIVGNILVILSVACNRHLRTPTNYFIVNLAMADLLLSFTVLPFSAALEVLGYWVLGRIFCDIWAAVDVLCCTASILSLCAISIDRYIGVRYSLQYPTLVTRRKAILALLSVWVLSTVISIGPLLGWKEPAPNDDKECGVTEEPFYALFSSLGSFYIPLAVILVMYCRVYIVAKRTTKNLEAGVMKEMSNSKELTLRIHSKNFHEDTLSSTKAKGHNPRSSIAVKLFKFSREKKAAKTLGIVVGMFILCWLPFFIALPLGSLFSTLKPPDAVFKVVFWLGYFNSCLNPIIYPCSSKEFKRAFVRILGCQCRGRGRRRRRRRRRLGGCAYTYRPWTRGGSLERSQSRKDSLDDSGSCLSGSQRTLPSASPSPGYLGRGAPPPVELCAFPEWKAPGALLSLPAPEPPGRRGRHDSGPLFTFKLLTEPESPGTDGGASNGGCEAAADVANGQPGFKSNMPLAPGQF

[7] = biological target: T3, 5-hydroxytryptamine receptor 2C (Homo sapiens, UniProt P28335); assay: Inhibition of [3H]- mesulergine binding to 5-hydroxytryptamine 2C receptor; procedure, shortened: as §2
T3 sequence (P28335 whole entry): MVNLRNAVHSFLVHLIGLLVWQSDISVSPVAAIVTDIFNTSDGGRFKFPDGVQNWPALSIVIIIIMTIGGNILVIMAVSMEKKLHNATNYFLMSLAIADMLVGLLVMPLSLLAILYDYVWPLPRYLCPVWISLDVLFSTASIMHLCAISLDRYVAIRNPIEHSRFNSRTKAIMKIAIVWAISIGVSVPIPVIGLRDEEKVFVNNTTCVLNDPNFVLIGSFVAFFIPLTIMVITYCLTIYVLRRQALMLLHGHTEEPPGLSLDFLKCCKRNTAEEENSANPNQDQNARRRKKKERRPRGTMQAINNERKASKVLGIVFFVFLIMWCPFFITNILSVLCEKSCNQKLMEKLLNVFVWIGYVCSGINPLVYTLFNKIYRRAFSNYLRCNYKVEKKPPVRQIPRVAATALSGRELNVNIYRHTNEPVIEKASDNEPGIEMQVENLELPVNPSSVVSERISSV

[8] = biological target: 5-hydroxytryptamine receptor 2A (Homo sapiens, UniProt P28223); assay: Inhibition of [125I]- R91150 binding to 5-hydroxytryptamine 2A receptor; procedure, shortened: as §2
5-hydroxytryptamine receptor 2A, sequence (P28223 whole entry): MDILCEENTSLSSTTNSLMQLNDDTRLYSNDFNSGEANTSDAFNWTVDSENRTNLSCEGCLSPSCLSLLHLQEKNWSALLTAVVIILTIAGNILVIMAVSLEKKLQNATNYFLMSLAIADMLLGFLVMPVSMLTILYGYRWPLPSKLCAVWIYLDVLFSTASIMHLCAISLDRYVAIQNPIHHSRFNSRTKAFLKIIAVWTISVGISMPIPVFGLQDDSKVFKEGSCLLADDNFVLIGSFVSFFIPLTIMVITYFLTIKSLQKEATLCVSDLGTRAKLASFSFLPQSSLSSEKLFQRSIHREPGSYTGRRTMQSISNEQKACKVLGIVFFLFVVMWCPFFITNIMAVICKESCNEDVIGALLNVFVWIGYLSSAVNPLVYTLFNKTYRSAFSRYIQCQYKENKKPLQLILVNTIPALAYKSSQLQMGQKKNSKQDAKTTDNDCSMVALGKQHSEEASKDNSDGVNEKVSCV

[9] = biological target: T4, 5-hydroxytryptamine receptor 1A (Homo sapiens, UniProt P08908); assay: Inhibition of [3H]8-OH-DPAT binding to 5-hydroxytryptamine 1A receptor; procedure, shortened: as §2
T4 sequence (P08908 whole entry): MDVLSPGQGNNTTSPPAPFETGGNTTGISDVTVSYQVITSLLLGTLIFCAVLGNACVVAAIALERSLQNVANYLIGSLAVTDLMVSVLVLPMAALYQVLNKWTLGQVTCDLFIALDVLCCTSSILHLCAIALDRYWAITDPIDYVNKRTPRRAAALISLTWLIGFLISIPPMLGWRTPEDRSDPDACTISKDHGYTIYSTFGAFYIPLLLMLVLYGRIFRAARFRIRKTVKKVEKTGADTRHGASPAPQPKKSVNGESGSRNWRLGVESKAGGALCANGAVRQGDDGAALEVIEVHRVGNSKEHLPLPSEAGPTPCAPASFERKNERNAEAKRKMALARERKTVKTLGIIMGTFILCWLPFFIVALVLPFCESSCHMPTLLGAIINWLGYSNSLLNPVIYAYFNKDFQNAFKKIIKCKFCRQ

[10] = biological target: Histamine H1 receptor (Homo sapiens, UniProt P35367); assay: Inhibition of [3H]pyrilamine binding to Histamine H1 receptor
Histamine H1 receptor, sequence (P35367 whole entry): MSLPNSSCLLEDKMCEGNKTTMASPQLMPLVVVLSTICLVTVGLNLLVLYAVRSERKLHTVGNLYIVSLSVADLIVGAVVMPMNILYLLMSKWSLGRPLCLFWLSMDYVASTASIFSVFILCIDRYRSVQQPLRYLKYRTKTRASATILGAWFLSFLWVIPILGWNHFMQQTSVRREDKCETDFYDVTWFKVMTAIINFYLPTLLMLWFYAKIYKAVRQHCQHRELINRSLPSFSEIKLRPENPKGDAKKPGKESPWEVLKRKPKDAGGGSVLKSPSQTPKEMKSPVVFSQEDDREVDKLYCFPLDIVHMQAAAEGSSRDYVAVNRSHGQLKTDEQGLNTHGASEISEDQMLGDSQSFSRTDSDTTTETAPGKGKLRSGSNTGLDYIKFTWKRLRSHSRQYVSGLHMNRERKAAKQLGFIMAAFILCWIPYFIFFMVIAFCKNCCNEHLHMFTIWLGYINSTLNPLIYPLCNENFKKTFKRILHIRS
Procedure, shortened: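 Radioligand competition on membranes from a cell line transfected with the human target, incubated under optimized conditions. Stopped by rapid filtration. Ki by Cheng-Prusoff.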

[11] = biological target: Norepinephrine transporter (Rattus norvegicus, UniProt Q9WTR4); assay: Inhibition of [3H]-nisoxetine binding to Norepinephrine transporter from rat cortex
Norepinephrine transporter, sequence (Q9WTR4 whole entry): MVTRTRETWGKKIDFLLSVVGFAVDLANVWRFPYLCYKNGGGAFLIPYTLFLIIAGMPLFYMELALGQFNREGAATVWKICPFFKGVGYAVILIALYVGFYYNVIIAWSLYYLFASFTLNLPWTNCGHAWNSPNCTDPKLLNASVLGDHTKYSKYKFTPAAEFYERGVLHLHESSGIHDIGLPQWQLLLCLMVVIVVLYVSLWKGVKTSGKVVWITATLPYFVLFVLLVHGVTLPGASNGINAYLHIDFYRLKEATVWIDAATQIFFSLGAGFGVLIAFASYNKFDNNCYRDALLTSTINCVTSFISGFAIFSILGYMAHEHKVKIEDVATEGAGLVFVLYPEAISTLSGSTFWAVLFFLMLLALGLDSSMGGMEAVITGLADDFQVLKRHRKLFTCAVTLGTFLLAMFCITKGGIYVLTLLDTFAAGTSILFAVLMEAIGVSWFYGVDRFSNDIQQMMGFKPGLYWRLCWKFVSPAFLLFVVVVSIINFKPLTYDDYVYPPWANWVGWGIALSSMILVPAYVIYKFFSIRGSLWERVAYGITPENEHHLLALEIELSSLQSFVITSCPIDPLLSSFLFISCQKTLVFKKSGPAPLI
Procedure, shortened: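 Radioligand competition on rat cortex membranes, incubated under optimized conditions. Stopped by rapid filtration. Ki by Cheng-Prusoff.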

[12] = biological target: Sodium-dependent dopamine transporter (Rattus norvegicus, UniProt P23977); assay: Inhibition of [3H]WIN-35428 binding to Dopamine transporter of rat striatum; format: tissue-based
Sodium-dependent dopamine transporter, sequence (P23977 whole entry): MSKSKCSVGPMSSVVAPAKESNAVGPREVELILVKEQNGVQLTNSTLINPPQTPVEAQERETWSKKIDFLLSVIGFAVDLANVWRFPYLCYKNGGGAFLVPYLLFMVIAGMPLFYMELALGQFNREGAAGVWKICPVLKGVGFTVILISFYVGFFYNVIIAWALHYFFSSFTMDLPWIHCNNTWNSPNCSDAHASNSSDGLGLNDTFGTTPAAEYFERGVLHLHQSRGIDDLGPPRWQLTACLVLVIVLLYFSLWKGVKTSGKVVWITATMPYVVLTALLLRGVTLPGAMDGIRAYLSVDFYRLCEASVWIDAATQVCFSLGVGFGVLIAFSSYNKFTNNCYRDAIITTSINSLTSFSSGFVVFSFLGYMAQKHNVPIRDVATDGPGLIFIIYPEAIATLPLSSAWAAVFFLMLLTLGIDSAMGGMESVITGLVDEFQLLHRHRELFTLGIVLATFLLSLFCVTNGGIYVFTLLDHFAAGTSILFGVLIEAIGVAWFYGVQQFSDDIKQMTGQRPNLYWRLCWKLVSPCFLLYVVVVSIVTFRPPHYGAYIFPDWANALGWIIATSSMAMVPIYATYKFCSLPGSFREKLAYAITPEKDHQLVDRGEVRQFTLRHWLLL
Procedure, shortened: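 Competition binding using rat striatum membranes incubated with the radioligand under optimized conditions, separated by filtration.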

[13] = biological target: T5, D(4) dopamine receptor (Homo sapiens, UniProt P21917); assay: Inhibition of [3H]spiperone binding to Dopamine receptor D4; procedure, shortened: as §2
T5 sequence (P21917 whole entry): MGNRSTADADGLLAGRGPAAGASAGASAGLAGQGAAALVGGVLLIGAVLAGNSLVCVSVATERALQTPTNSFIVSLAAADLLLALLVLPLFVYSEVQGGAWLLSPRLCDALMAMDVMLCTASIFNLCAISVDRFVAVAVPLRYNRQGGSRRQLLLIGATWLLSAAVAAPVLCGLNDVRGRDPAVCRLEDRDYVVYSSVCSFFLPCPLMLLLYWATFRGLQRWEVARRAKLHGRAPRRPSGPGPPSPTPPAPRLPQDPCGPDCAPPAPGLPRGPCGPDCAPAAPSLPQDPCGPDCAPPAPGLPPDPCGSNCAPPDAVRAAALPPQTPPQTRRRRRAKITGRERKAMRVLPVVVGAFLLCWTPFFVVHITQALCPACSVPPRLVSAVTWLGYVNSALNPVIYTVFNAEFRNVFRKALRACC

[14] = test system: Rattus norvegicus; assay: Effective dose for antagonism ofpCA-Induced excitation was determined by oral administration; format: functional
Procedure, shortened: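 Oral pretreatment of overnight-fasted male Wistar rats (200-250 g), then medetomidine 0.10 mg/kg iv (reversal means no loss of righting) or pCA 5 mg/kg sc (excitation scored 0-3 over 15 min from 45 min after pCA; inhibition means score <2). Doses taken from a geometric series.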

[15] = biological target: 5-hydroxytryptamine receptor 7 (Homo sapiens, UniProt P34969); assay: Inhibition of [3H]5-HT binding to 5-hydroxytryptamine 7 receptor; procedure, shortened: as §2
5-hydroxytryptamine receptor 7, sequence (P34969 whole entry): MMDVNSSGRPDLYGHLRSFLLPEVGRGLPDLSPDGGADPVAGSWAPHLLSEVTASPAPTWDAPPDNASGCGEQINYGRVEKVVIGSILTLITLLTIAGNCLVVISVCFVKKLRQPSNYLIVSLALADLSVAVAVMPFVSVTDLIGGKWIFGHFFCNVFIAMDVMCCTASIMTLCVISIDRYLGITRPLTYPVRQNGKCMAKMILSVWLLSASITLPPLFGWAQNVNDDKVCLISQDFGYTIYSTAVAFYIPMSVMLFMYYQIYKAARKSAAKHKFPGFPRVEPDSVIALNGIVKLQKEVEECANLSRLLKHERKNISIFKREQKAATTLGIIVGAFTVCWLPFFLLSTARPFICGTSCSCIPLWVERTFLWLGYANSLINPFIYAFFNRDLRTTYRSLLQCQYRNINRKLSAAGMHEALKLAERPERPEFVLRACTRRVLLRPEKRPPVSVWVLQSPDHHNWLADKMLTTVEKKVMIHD

| SMILES | ED50 [1] | Ki [2] | ED50 [3] | Ki [4] | Ki [5] | Ki [6] | Ki [7] | Ki [8] | Ki [9] | Ki [10] | Ki [11] | Ki [12] | Ki [13] | ED50 [14] | Ki [15] |
| --- | --- | --- | --- | --- | --- | --- | --- | --- | --- | --- | --- | --- | --- | --- | --- |
| COc1cc2c(cc1OC)C1=NO[C@@H](CN3CCN(C/C=C(\C)c4ccccc4)CC3)[C@@H]1CN2 | 7.9 mg/kg | 0.0036 µM | 2.5 mg/kg | 0.015 µM |  |  |  |  |  |  |  |  |  |  |  |
| COc1cccc2c1CCC[C@H]2CN(C)CCc1ccc2ccoc2c1 |  |  |  |  | > 1 µM | > 1 µM | > 1 µM | > 1 µM | > 1 µM | > 1 µM | > 1 µM | > 1 µM | 0.234 µM | > 10 mg/kg |  |
| Fc1ccc2c(c1)CC(CC1CN=CN1)C2 (stereo not drawn) |  |  |  |  | > 1 µM | > 1 µM | > 1 µM | > 1 µM | 0.77 µM | > 1 µM | 0.365 µM | > 1 µM |  |  | > 1 µM |
